Activity calls are given as the source filed them. No cut-off for these calls is given here.
Tests used:
[1] = biological target: T1, Protein deacetylase HDAC6 (Homo sapiens, UniProt Q9UBN7); assay: Inhibition of N-terminal GST tagged human recombinant HDAC6 (1 to 1215 residues) expressed in Sf9 insect cells using Z-Lys(Ac)-AMC as fluorogenic substrate preincubated for 5 mins followed by substrate addition and measured after 90 mins by microplate reader analysis
T1 sequence (Q9UBN7 whole entry): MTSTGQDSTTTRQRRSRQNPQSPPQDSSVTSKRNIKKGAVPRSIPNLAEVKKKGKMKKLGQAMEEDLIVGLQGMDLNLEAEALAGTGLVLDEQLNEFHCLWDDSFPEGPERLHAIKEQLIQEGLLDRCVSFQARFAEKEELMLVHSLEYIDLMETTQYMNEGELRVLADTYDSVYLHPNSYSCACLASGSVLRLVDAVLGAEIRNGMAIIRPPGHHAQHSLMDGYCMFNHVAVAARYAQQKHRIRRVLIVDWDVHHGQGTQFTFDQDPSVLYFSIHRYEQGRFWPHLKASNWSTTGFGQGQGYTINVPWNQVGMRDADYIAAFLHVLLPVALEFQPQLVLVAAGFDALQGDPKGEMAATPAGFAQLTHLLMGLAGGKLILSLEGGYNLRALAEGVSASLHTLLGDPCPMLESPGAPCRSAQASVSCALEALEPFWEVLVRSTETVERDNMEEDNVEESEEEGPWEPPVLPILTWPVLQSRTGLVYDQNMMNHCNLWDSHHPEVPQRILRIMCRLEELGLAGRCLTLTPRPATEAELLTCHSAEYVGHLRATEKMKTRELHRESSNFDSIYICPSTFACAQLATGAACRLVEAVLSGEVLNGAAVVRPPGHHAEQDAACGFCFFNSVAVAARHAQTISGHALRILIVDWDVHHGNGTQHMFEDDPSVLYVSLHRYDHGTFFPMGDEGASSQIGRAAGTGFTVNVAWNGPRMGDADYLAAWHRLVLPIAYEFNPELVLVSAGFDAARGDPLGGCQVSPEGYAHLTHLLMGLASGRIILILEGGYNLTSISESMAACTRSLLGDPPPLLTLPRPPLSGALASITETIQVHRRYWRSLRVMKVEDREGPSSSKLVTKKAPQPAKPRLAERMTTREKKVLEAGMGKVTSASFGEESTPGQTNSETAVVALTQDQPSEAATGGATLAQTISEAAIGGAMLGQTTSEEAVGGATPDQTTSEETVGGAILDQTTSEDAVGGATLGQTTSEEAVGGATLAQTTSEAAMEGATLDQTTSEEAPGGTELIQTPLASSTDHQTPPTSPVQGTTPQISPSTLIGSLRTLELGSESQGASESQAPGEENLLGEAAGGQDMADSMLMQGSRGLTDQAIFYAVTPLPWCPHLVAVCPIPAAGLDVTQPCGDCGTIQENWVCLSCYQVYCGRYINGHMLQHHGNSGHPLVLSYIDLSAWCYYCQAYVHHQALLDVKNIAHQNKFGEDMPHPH

[2] = system: T2, Histone deacetylase 6 (Danio rerio), F8W4B7 [H573A]; assay: Irreversible inhibition of Danio rerio HDAC6 H573A mutant catalytic domain 2 assessed as enzyme catalysed ring opening by measuring reduction in 2-(Benzylamino)pyrimidine-5-carbohydrazide formation at 100 uM incubated overnight by LC-MS analysis
T2 sequence (whole entry): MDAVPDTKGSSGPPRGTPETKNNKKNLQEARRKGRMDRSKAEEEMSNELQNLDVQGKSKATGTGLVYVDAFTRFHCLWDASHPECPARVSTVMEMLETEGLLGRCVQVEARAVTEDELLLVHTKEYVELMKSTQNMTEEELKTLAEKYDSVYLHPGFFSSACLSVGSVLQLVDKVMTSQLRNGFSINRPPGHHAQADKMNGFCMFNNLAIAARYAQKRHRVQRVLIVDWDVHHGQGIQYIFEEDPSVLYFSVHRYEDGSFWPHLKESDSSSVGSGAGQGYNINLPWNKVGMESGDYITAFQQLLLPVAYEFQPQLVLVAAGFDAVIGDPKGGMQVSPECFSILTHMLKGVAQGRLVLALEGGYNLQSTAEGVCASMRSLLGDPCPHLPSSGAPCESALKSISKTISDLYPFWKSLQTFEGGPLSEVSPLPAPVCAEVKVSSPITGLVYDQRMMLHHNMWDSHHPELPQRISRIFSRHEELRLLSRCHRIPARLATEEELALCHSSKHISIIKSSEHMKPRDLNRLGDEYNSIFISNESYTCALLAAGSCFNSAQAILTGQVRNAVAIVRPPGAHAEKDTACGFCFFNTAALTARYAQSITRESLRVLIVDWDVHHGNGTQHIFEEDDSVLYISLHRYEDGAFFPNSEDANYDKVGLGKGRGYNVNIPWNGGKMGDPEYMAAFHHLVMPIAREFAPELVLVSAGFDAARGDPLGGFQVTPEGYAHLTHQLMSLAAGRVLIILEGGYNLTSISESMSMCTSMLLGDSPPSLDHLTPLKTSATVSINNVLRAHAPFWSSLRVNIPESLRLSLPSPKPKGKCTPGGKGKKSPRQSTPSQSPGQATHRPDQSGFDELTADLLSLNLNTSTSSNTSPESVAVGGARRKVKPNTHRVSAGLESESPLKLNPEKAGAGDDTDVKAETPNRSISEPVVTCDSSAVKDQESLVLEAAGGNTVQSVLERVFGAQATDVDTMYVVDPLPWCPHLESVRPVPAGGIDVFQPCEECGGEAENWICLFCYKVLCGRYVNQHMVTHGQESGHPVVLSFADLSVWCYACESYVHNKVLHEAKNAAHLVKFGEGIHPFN
Method in brief: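 Zebrafish HDAC6 CD2 mutants were made by site-directed mutagenesis and expressed in BL21(DE3). Enzyme at 50 μM was incubated overnight with 100 μM inhibitor in 50 mM HEPES pH 7.5, 100 mM KCl, 1 mM TCEP, 5% glycerol; an enzyme-free control was included. Protein was methanol-precipitated and filtered, and products were analysed by C18 UPLC-MS with a 2-min gradient.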

[3] = biological target: Histone deacetylase 4 (Homo sapiens) (UniProt P56524); assay: Inhibition of N-terminal GST-tagged/C-terminal His-tagged human HDAC4 (627 to 1084 residues) expressed in Sf9 insect cells using Boc-Lys(Tfa)-AMC as fluorogenic substrate at 10 uM preincubated for 60 mins followed by substrate addition and measured after 90 mins by microplate reader analysis relative to control; conditions: time 150.0 min
Method in brief: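 Recombinant human HDAC4 was preincubated with inhibitor for 60 min at 25 °C in Tris-HCl pH 8.0/BSA buffer. Boc-Lys(Tfa)-AMC (42.86 μM solution) was then added for 90 min at 37 °C, followed by trypsin for 30 min at 37 °C. Fluorescence was read at ex 355/em 460. Tested at least twice in duplicate.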

Sequence of Histone deacetylase 4 (Homo sapiens) (P56524 whole entry, the tested form may be a part): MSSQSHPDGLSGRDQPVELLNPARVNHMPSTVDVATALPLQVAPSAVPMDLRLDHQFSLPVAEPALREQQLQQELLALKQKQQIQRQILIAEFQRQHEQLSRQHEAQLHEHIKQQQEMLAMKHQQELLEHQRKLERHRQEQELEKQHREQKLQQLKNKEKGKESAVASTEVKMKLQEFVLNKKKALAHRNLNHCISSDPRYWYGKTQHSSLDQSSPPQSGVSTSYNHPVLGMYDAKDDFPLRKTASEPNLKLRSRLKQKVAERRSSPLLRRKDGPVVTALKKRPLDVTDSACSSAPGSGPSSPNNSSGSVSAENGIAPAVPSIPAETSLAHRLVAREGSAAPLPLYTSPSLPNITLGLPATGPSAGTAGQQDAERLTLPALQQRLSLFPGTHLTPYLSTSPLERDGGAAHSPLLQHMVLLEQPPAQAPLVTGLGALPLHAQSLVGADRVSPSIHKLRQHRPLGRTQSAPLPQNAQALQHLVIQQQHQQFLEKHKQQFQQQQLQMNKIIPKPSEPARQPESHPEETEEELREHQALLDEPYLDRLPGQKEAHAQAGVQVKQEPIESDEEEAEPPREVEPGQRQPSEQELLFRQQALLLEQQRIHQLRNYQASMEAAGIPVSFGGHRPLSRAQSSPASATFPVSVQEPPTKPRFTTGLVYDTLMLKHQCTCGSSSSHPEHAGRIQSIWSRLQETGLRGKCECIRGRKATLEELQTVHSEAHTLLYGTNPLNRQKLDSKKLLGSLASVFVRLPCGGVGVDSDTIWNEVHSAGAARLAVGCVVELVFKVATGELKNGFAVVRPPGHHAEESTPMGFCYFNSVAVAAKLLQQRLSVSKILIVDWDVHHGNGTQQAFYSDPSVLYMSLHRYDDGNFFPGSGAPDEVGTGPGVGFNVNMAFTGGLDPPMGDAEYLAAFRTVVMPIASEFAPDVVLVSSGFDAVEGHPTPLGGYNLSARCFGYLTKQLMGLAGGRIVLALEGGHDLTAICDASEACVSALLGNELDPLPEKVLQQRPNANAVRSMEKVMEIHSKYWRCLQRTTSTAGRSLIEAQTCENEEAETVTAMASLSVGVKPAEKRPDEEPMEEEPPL

SMILES | IC50 [1] | inhibition [2] | inhibition [3]
FC(F)(F)c1nnc(-c2cnc(NCc3ccccc3)nc2)o1 | 0.84 µM | Active | < 15%
FC(F)c1nnc(-c2cnc(NCc3ccccc3)nc2)o1 | 0.347 µM | Active | < 15%

From ChEMBL document CHEMBL5365542, “Difluoromethyl-1,3,4-oxadiazoles Are Selective, Mechanism-Based, and Essentially Irreversible Inhibitors of Histone Deacetylase 6” (J Med Chem, 2023)
